Measurements taken from ChEMBL document CHEMBL1149080, “Synthesis and structure-activity relationships of 2-phenyl-1-[(pyridinyl- and piperidinylmethyl)amino]-3-(1H-1,2,4-triazol-1-yl)propan-2-ols as antifungal agents” (2009).
In brackets after ≈: the same amount, converted by molar mass.

Experiments:
Candida albicans = assay: Antifungal activity against Candida albicans CA98001; type: functional
Method in brief: (§1)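 Growth inhibition of each strain in vitro, following an earlier method; endpoint is MIC80, the lowest concentration giving 80% growth inhibition, in ng mL-1. Values are means of triplicate determinations, with standard deviation given.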

Aspergillus fumigatus = assay: Antifungal activity against Aspergillus fumigatus AF98003; type: functional; method in brief: as §1

SMILES | MIC80 (Candida albicans) [µg/mL] | MIC80 (Aspergillus fumigatus) [µg/mL]
OC(CNCc1ccccn1)(Cn1cncn1)c1ccc(F)cc1F (stereo unspecified) | 0.22 (≈ 0.637 µM) | > 30
OC(Cn1cncn1)(Cn1cncn1)c1ccc(F)cc1F [FLUCONAZOLE] | 0.19 (≈ 0.62 µM) | –
CCC(C)n1ncn(-c2ccc(N3CCN(c4ccc(OCC5COC(Cn6cncn6)(c6ccc(Cl)cc6Cl)O5)cc4)CC3)cc2)c1=O (stereo unspecified) [ITRACONAZOLE] | – | 0.42 (≈ 0.595 µM)
OC(CNCc1ccccn1)(Cn1cncn1)c1ccc(Cl)cc1Cl (stereo unspecified) | 0.023 (≈ 0.0608 µM) | > 30
CC(C)(C)OC(=O)N1CCC(CNCC(O)(Cn2cncn2)c2ccc(F)cc2F)CC1 (stereo unspecified) | 0.027 (≈ 0.0598 µM) | > 30
CC(C)(C)OC(=O)N1CCC(CNCC(O)(Cn2cncn2)c2ccc(Cl)cc2Cl)CC1 (stereo unspecified) | 0.026 (≈ 0.0537 µM) | > 30
CN(CC1CCN(C(=O)OC(C)(C)C)CC1)CC(O)(Cn1cncn1)c1ccc(F)cc1F (stereo unspecified) | 0.153 (≈ 0.329 µM) | > 30
CN(CC1CCN(C(=O)OC(C)(C)C)CC1)CC(O)(Cn1cncn1)c1ccc(Cl)cc1Cl (stereo unspecified) | 0.039 (≈ 0.0782 µM) | > 30
OC(CNCC1CCNCC1)(Cn1cncn1)c1ccc(F)cc1F (stereo unspecified) | 1.41 (≈ 4.01 µM) | > 30
OC(CNCC1CCNCC1)(Cn1cncn1)c1ccc(Cl)cc1Cl (stereo unspecified) | 0.12 (≈ 0.312 µM) | > 30
OC(CNCc1cccnc1)(Cn1cncn1)c1ccc(F)cc1F (stereo unspecified) | 0.13 (≈ 0.376 µM) | > 30
OC(CNCc1cccnc1)(Cn1cncn1)c1ccc(Cl)cc1Cl (stereo unspecified) | 0.037 (≈ 0.0978 µM) | > 30
OC(CNCc1ccncc1)(Cn1cncn1)c1ccc(F)cc1F (stereo unspecified) | 0.083 (≈ 0.24 µM) | > 30
OC(CNCc1ccncc1)(Cn1cncn1)c1ccc(Cl)cc1Cl (stereo unspecified) | 0.036 (≈ 0.0952 µM) | > 30
